Assay results published in PMC8995400 (Drug delivery and translational research, 2021).

Tests used:
Hec50co cells [1] = experiment: Cell viability; assay type: cell-based, human; conditions: PD98059 alone
Hec50co cells [2] = experiment: Cell cycle analysis by flow cytometry; assay type: cell-based, human
In short: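 Hec50co cells seeded at 5×10^3 cells/well in complete DMEM and held 24 hr at 37°C, 5% CO2. They were then exposed 24 hr to taxane (5 or 10 nM), MEK inhibitor (25 μM) or both. Cells were PBS-washed, trypsinized, fixed in ice-cold 70% ethanol 30 min at 4°C, then taken up in PBS with 1% NP40 and 100 μg/mL RNase at 37°C for 30 min. Flow cytometry gave % cells per phase; mean ± SD, n = 3.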

[3] = Plasma pharmacokinetics after IV injection in mice; assay type: in vivo, BALB/CJ mice; conditions: for C0 / clearance / MRT inf / half-life / Vd: BALB/CJ, mouse, iv, 113 ug; for clearance: Cl; for MRT inf: MRT0-inf; for Vd: Vss
In short: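 Same IV dosing of mice (113 μg, solution or nanoparticle-loaded), sampled 5, 30, 60, 120, 180 and 360 min. Blood was spun at 10,600 xg for 5 min, and plasma was extracted and assayed by C18 HPLC-UV (methanol:water 70:30, 0.1% TFA, 320 nm). Concentration–time data were analysed in PK Solver by non-compartmental, 1- and 2-compartment models. n = 3, mean ± SD.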

[4] = Biodistribution of PD98059 in mouse organs after IV injection; assay type: in vivo, BALB/CJ mice; conditions: mice; for AUC0-6: IV
In short: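 BALB/CJ mice (8 weeks, 20–23 g) got 113 μg test compound as solution, or as loaded PAMAM-coated PLGA-PEG nanoparticles (3 mg, equivalent dose), IV retro-orbitally. Organs were taken at 5–360 min, rinsed, bead-homogenised in PBS with 7-hydroxyflavone internal standard, and ethyl acetate-extracted. Levels were measured by C18 HPLC-UV at 320 nm against the area ratio to standard. n = 3, mean ± SD.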

[5] = rats, 2-compartment open model; cited from earlier work
[6] = in 24 h; cited from earlier work
[7] = Non compartment model, IV, mice
[8] = One-compartment model, IV, mice
[9] = Two-compartment model, IV, mice

## COc1cccc(-c2cc(=O)c3ccccc3o2)c1N [PD98059, 2-(2-Amino-3-methoxyphenyl)-4H-1-benzopyran-4-one]
Hec50co cells [1]; 5 μM
  cytotoxicity: 3.8%
Hec50co cells [1]; 10 μM
  cytotoxicity: 5.3%
Hec50co cells [1]; 25 μM
  cytotoxicity: 17%
Hec50co cells [2]; 25 μM PD98059, 24 hr
  cells at the G0/G1 phase: 63.04%
[3]; C0, Non compartment model, mice
  C0: 2910 ng/mL
[3]; C0, One-compartment model, mice
  C0: 2630 ng/mL
[3]; C0, Two-compartment model, mice
  C0: 3150 ng/mL
[3]; Non compartment model, mice
  clearance: 0.31 mL/min
  MRT inf: 7.29 h
[3]; One-compartment model, mice
  clearance: 1.25 mL/min
  MRT inf: 0.503 h
[3]; Two-compartment model, mice
  clearance: 0.29 mL/min
  MRT inf: 9.26 h
[3]; T1/2(α), Two-compartment model, mice
  half-life: 0.151 h
[3]; T1/2(β), Two-compartment model, mice
  half-life: 7.13 h
[3]; T1/2, Non compartment model, mice
  half-life: 5.25 h
[3]; T1/2, One-compartment model, mice
  half-life: 0.348 h
[3]; [7]
  Vd: 0.136 L
  AUC0-inf: 320.68 μg x min/mL
  AUC0-t: 175.72 μg x min/mL
  AUMC0-inf: 140,206.69 μg x min^2/mL
  V: 141.65 mL
[3]; [8]
  Vd: 0.0379 L
  AUC0-inf: 79.61 μg x min/mL
  AUC0-t: 79.61 μg x min/mL
  AUMC0-inf: 2,402.29 μg x min^2/mL
  K: 0.033 min⁻¹
  V: 37.90 mL
[3]; [9]
  Vd: 0.163 L
  A: 2.65 µg/mL
  AUC0-inf: 340.78 μg x min/mL
  AUC0-t: 170.01 μg x min/mL
  AUMC0-inf: 189,279.12 μg x min^2/mL
  B: 0.49 µg/mL
  K10: 0.0092 min⁻¹
  K12: 0.055 min⁻¹
  K21: 0.013 min⁻¹
  V: 31.72 mL
  α: 0.076 min⁻¹
  β: 0.0016 min⁻¹
[3]; Non compartment model, IV 113 μg PD98059, mice
  K: 0.0022 min⁻¹
[4]; 5 minutes following IV injection
  maximum PD98059 level in the brain: about 3 μg/g
[4]; Brain
  AUC0-6: 334.25 μg x min/mL
[4]; Heart
  AUC0-6: 160.37 μg x min/mL
[4]; Kidney
  AUC0-6: 301.47 μg x min/mL
[4]; Liver
  AUC0-6: 125.38 μg x min/mL
[4]; Lung
  AUC0-6: 459.51 μg x min/mL
[4]; Muscle
  AUC0-6: 129.86 μg x min/mL
[4]; Pancreas
  AUC0-6: 177.37 μg x min/mL
[4]; Spleen
  AUC0-6: 129.72 μg x min/mL
[5]
  distribution half-life: less than 10 minutes
[6]
  free PD98059 dissolved: more than 80%

## CC(=O)O[C@H]1C(=O)[C@@]2(C)[C@H]([C@H](OC(=O)c3ccccc3)[C@]3(O)C[C@H](OC(=O)[C@H](O)[C@@H](NC(=O)c4ccccc4)c4ccccc4)C(C)=C1C3(C)C)[C@]1(OC(C)=O)CO[C@@H]1C[C@@H]2O [PTX, paclitaxel]
Hec50co cells [2]; 5 nM PTX + 25 μM PD98059, 24 hr
  cells at the G2/M phase: 42.15%
Hec50co cells [2]; 5 nM PTX, 24 hr
  cells at the G2/M phase: 37.2%
Hec50co cells [2]; 10 nM PTX + 25 μM PD98059, 24 hr
  cells at the G2/M phase: 74.99%
Hec50co cells [2]; 10 nM PTX, 24 hr
  cells at the G2/M phase: 45.74%
